Active and inactive are the calls of the source.
Experiments:
[1] = Neurotoxicity in ip dosed albino CD-1 mouse assessed as motor impairment by rotarod test; assay type: toxicity, organism-based; conditions: in vivo
Outline: (§1)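 Quantitative work at time of peak effect previously estimated in screening; groups of six mice given various i.p. doses until ≥3 points within 10–90% seizure protection (MES or scPTZ) or minimal motor impairment on rotarod (10 rpm, failure to hold ≥1 min).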

Mus musculus [2] = assay: Anticonvulsant activity in ip dosed albino CD-1 mouse assessed as protection against subcutaneous pentylenetetrazole-induced seizure measured as time to peak effect; assay type: functional; outline: as §1
Vibrio harveyi [3] = assay: Antimutagenic activity in Vibrio harveyi BB7XM assessed as inhibition of nitroquinoline-N-oxide-induced revertant colonies; assay type: functional
Outline: (§2)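 Revertants induced by 4-nitroquinoline-N-oxide (final 40 ng/ml) with versus without test compound; TA100 at 37 °C, V. harveyi strains at 30 °C in BOSS medium. Three independent repetitions; inhibition % = 100 − (R1/R2 × 100); 25–40% moderate, ≥40% strong.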

Mus musculus [4] = assay: Anticonvulsant activity in albino CD-1 mouse assessed as protection against subcutaneous pentylenetetrazole-induced seizure at 30 to 300 mg/kg, ip measured after 2.0 hrs; assay type: functional; conditions: for minimal effective dose: CD-1, 2 h, read-out: MED
Outline: (§3)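 Male CD-1 mice given compound i.p. (0.5% methylcellulose suspension) at 30, 100, 300 mg/kg, four per group; pentylenetetrazole 85 mg/kg s.c. at 0.5 or 2 h. Absence of clonic convulsions (≥5 s) over 30 min observation counts as protection. Minimum active dose reported.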

Vibrio harveyi [5] = assay: Mutagenic activity in Vibrio harveyi BB7 assessed as mutagenicity index at 40 ng/ml; assay type: organism-based; conditions: in vivo
Outline: (§4)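 Ames TA100 liquid pre-incubation (minimal medium, 37 °C) and V. harveyi assay (BOSS medium, 30 °C); test at 40 ng/ml, triplicate. Mutagenic index = induced revertants / spontaneous revertants (DMSO control); M.I. ≥2 considered mutagenic.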

Mus musculus [6] = assay: Neurotoxicity in albino CD-1 mouse assessed as motor impairment at 30 to 300 mg/kg mg/kg, ip measured after 0.5 hrs by rotarod test; assay type: toxicity, organism-based; conditions: in vivo
Outline: (§5)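 Rotarod in male CD-1 mice at 0.5 and 2 h after i.p. 30, 100 or 300 mg/kg (methylcellulose suspension); motor impairment = inability to keep balance on rod turning at 10 rpm for at least 1 min. Minimum neurotoxic dose reported.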

Mus musculus [7] = assay: Neurotoxicity in albino CD-1 mouse assessed as motor impairment at 30 to 300 mg/kg mg/kg, ip measured after 2 hrs by rotarod test; assay type: toxicity, organism-based; conditions: in vivo; outline: as §5
Vibrio harveyi [8] = assay: Antimutagenic activity in Vibrio harveyi BB7 assessed as inhibition of nitroquinoline-N-oxide-induced revertant colonies; assay type: functional; outline: as §2
Mus musculus [9] = assay: Anticonvulsant activity in albino CD-1 mouse assessed as protection against subcutaneous pentylenetetrazole-induced seizure at 30 to 300 mg/kg, ip measured after 0.5 hrs; assay type: functional; conditions: for minimal effective dose: CD-1, 0.5 h, read-out: MED; outline: as §3
Vibrio harveyi [10] = assay: Mutagenic activity in Vibrio harveyi BB7XM assessed as mutagenicity index at 40 ng/ml; assay type: organism-based; conditions: in vivo; outline: as §4
[11] = Protective index, ratio of TD50 for neurotoxicity in ip dosed albino CD-1 mouse to ED50 for anticonvulsant activity in ip dosed subcutaneous pentylenetetrazole-induced seizure albino CD-1 mouse model; assay type: toxicity, organism-based; conditions: in vivo, read-out: Ratio TD50/ED50
Outline: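 Protective index computed as TD50 (rotarod) divided by ED50 (MES or scPTZ), both from probit analysis on groups of six i.p.-dosed mice.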

Mus musculus [12] = assay: Anticonvulsant activity in ip dosed albino CD-1 mouse assessed as protection against maximal electroshock-induced seizure measured as time to peak effect; assay type: functional; outline: as §1
Mus musculus [13] = assay: Anticonvulsant activity in albino CD-1 mouse assessed as protection against maximal electroshock-induced seizure at 30 to 300 mg/kg, ip measured after 2.0 hrs; assay type: functional; conditions: for minimal effective dose: CD-1, ip, read-out: MED
Outline: (§6)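 Male CD-1 mice (16–26 g), compound suspended in 0.5% methylcellulose/water, i.p. at 30, 100, 300 mg/kg; four mice per group, each used once. Electroconvulsion by electrical stimulus 0.2 s at 50 Hz; protection scored at 0.5 and 2 h. Value is minimum dose showing activity.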

Salmonella typhimurium [14] = assay: Antimutagenic activity in Salmonella typhimurium TA100 assessed as inhibition of nitroquinoline-N-oxide-induced revertant colonies by Ames test; assay type: functional, Salmonella enterica subsp. enterica serovar Typhimurium; outline: as §2
Salmonella typhimurium [15] = assay: Mutagenic activity in Salmonella typhimurium TA100 assessed as mutagenicity index at 40 ng/ml by Ames test; assay type: toxicity, organism-based; conditions: salmonella enterica subsp. enterica serovar typhimurium; outline: as §4
Mus musculus [16] = assay: Anticonvulsant activity in albino CD-1 mouse assessed as protection against maximal electroshock-induced seizure at 30 to 300 mg/kg, ip measured after 0.5 hrs; assay type: functional; conditions: for minimal effective dose: CD-1, ip, read-out: MED; outline: as §6
Mus musculus [17] = assay: Anticonvulsant activity in ip dosed albino CD-1 mouse assessed as protection against subcutaneous pentylenetetrazole-induced seizure; assay type: functional; outline: as §1
Mus musculus [18] = assay: Anticonvulsant activity in ip dosed albino CD-1 mouse assessed as protection against 6 Hz current-induced seizure measured after 2.0 hrs; assay type: functional; conditions: CD-1, ip, read-out: MED
Outline: (§7)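 6-Hz psychomotor test: corneal stimulation 32 mA, 0.2 ms monopolar rectangular pulses at 6 Hz for 3 s, mice restrained then released to observation cage. Protected if normal exploratory behaviour resumes within 10 s. Doses 30, 100, 300 mg/kg i.p.; read at 0.5 and 2 h; minimum active dose.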

Mus musculus [19] = assay: Anticonvulsant activity in ip dosed albino CD-1 mouse assessed as protection against 6 Hz current-induced seizure measured after 0.5 hrs; assay type: functional; conditions: CD-1, ip, read-out: MED; outline: as §7
Mus musculus [20] = assay: Neurotoxicity in albino CD-1 mouse assessed as mouse mortality at 300 mg/kg mg/kg, ip measured after 0.5 hrs; assay type: toxicity, organism-based; conditions: in vivo
Outline: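 Male albino CD-1 mice (16–26 g), four per group, each used once. Compounds were suspended in 0.5% methylcellulose/water and injected i.p. at 30, 100 and 300 mg/kg. Acute motor impairment was scored by rotarod at 0.5 and 2 h: inability to stay on a rod turning at 10 rpm for at least 1 min.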

| SMILES | TD50 [1] [mg/kg] | Time (Mus musculus [2]) [h] | MED (Mus musculus [4]) | MTC (Mus musculus [6]) | MTC (Mus musculus [7]) | minimal effective dose (Mus musculus [9]) [mg/kg] | selectivity ratio [11] | Time (Mus musculus [12]) [h] | minimal effective dose (Mus musculus [13]) [mg/kg] | MED (Mus musculus [16]) | ED50 (Mus musculus [17]) [mg/kg] | MED (Mus musculus [9]) | MED (Mus musculus [13]) | minimal effective dose (Mus musculus [16]) [mg/kg] | minimal effective dose (Mus musculus [4]) [mg/kg] | also measured |
| --- | --- | --- | --- | --- | --- | --- | --- | --- | --- | --- | --- | --- | --- | --- | --- | --- |
| CC1(c2ccccc2)CC(=O)N(CC(=O)N2CCC(Cc3ccccc3)CC2)C1=O (stereo not given) | > 500 | 0.5 | inactive | Non-toxic | Non-toxic | 100 | > 8.33 | 0.5 | 300 | inactive | 60 |  |  |  |  | inhibition (INH) (Vibrio harveyi [3]): 26%; Activity_index (Vibrio harveyi [5]): 1.5; inhibition (INH) (Vibrio harveyi [8]): 22%; Activity_index (Vibrio harveyi [10]): 1.6; inhibition (INH) (Salmonella typhimurium [14]): 5%; Activity_index (Salmonella typhimurium [15]): 0.5 |
| Cc1ccccc1N1CCN(C(=O)CN2C(=O)CC(C)(c3ccccc3)C2=O)CC1 (stereo not given) |  |  | inactive | Non-toxic | Non-toxic |  |  |  |  | inactive |  | inactive | inactive |  |  |  |
| Cc1cccc(N2CCN(C(=O)CN3C(=O)CC(C)(c4ccccc4)C3=O)CC2)c1 (stereo not given) |  |  | inactive | 300 mg/kg | 300 mg/kg |  |  |  | 300 |  |  | inactive |  | 100 |  |  |
| CCCC(CCC)C(=O)O [VALPROIC ACID] |  | 0.5 | inactive | Non-toxic | Non-toxic | 300 |  | 0.5 |  |  |  |  | inactive | 300 |  |  |
| CC1(c2ccccc2)CC(=O)N(CC(=O)N2CCN(c3ccccc3Cl)CC2)C1=O (stereo not given) | > 500 | 2 |  | Non-toxic | Non-toxic |  | > 4.16 | 2 |  | inactive | 120 | inactive | inactive |  | 100 |  |
| CC1(c2ccccc2)CC(=O)N(CC(=O)N2CCN(c3cccc(C(F)(F)F)c3)CC2)C1=O (stereo not given) |  |  | inactive | Non-toxic | Non-toxic |  |  |  | 300 |  |  | inactive |  | 300 |  | minimal effective dose (Mus musculus [18]): 300 mg/kg; minimal effective dose (Mus musculus [19]): 300 mg/kg |
| CC1(c2ccccc2)CC(=O)N(CC(=O)N2CCN(c3ccc(Cl)cc3)CC2)C1=O (stereo not given) |  |  |  | Non-toxic | Non-toxic | 300 |  |  |  | inactive |  |  | inactive |  | 300 |  |
| CC1(c2ccccc2)CC(=O)N(CC(=O)N2CCN(C3CCCCC3)CC2)C1=O (stereo not given) |  |  | inactive | 300 mg/kg | Non-toxic |  |  |  |  | inactive |  | inactive | inactive |  |  | Activity (Mus musculus [20]): Toxic |
| CC1(c2ccccc2)CC(=O)N(CC(=O)N2CCN(Cc3ccccc3)CC2)C1=O (stereo not given) | 205 | 0.5 |  | 300 mg/kg | 300 mg/kg | 100 | 2.12 | 0.5 |  | inactive | 96.5 |  | inactive |  | 300 |  |
